# Assay results published in ChEMBL document CHEMBL1155222, “Synthesis and anticancer activity of N-bis(trifluoromethyl)alkyl-N'-thiazolyl and N-bis(trifluoromethyl)alkyl-N'-benzothiazolyl ureas” (2009).
# What was measured:
# Format in all cases: functional
# MDA-N = experiment: Anticancer activity against human MDA-N cells after 48 hrs by sulforhodamine B assay
# Method in brief: (§1)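 NCI 60-cell-line screen. Cells grown in RPMI 1640 with 5% FBS and 2 mM L-glutamine, plated at 5000–40,000 cells/well, and preincubated 24 h at 37 °C under 5% CO2. Compounds were taken from DMSO stocks and tested at five final concentrations, 10^-4 to 10^-8 M, for 48 h. Cells were TCA-fixed, stained with 0.4% SRB, and read at 515 nm. GI50, TGI and LC50 were derived as log molar values.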
# SF-295 = experiment: Anticancer activity against human SF295 cells after 48 hrs by sulforhodamine B assay; settings: SF-295, 48 h; method in brief: as §1
# SF-539 = experiment: Anticancer activity against human SF539 cells after 48 hrs by sulforhodamine B assay; settings: SF-539, 48 h; method in brief: as §1
# T47D = experiment: Anticancer activity against human T47D cells after 48 hrs by sulforhodamine B assay
# Method in brief: (§2)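 NCI 60-cell-line panel; cells grown in RPMI 1640 with 5% FBS and 2 mM L-glutamine, plated at 5000–40,000 cells/well and preincubated 24 h at 37 °C, 5% CO2. Compounds came from DMSO stocks diluted in medium with gentamicin and were tested at five final concentrations, 10^-4 to 10^-8 M, for 48 h. Cells were fixed with TCA, stained with SRB and read at 515 nm. GI50, TGI and LC50 were derived as log molar values.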
# HCT-15 = experiment: Anticancer activity against human HCT15 cells after 48 hrs by sulforhodamine B assay; settings: HCT-15, 48 h; method in brief: as §1
# ACHN = experiment: Anticancer activity against human ACHN cells after 48 hrs by sulforhodamine B assay; method in brief: as §1
# A498 = experiment: Anticancer activity against human A498 cells after 48 hrs by sulforhodamine B assay; settings: A498, 48 h; method in brief: as §1
# SK-MEL-5 = experiment: Anticancer activity against human SK-MEL-5 cells after 48 hrs by sulforhodamine B assay; settings: SK-MEL-5, 48 h; method in brief: as §1
# OVCAR-4 = experiment: Anticancer activity against human OVCAR4 cells after 48 hrs by sulforhodamine B assay; settings: OVCAR-4, 48 h; method in brief: as §1
# EKVX = experiment: Anticancer activity against human EKVX cells after 48 hrs by sulforhodamine B assay; method in brief: as §1
# U-251 = experiment: Anticancer activity against human U251 cells after 48 hrs by sulforhodamine B assay; settings: U-251, 48 h; method in brief: as §2
# MDA-MB-435 = experiment: Anticancer activity against human MDA-MB-435 cells after 48 hrs by sulforhodamine B assay; settings: MDA-MB-435, 48 h; method in brief: as §1
# MOLT-4 = experiment: Anticancer activity against human MOLT4 cells after 48 hrs by sulforhodamine B assay; settings: MOLT-4, 48 h; method in brief: as §1
# SN12C = experiment: Anticancer activity against human SN12C cells after 48 hrs by sulforhodamine B assay; method in brief: as §2
# OVCAR-8 = experiment: Anticancer activity against human OVCAR8 cells after 48 hrs by sulforhodamine B assay; settings: OVCAR-8, 48 h; method in brief: as §1
# M14 = experiment: Anticancer activity against human M14 cells after 48 hrs by sulforhodamine B assay; settings: M14, 48 h; method in brief: as §1
# NCI-H322M = experiment: Anticancer activity against human NCI-H322M cells after 48 hrs by sulforhodamine B assay; method in brief: as §1
# Malme-3M = experiment: Anticancer activity against human MALME-3M cells after 48 hrs by sulforhodamine B assay; method in brief: as §1
# HT-29 = experiment: Anticancer activity against human HT-29 cells after 48 hrs by sulforhodamine B assay; settings: HT-29, 48 h; method in brief: as §1
# DU-145 = experiment: Anticancer activity against human DU145 cells after 48 hrs by sulforhodamine B assay; settings: DU-145, 48 h; method in brief: as §1
# SNB-75 = experiment: Anticancer activity against human SNB75 cells after 48 hrs by sulforhodamine B assay; settings: SNB-75, 48 h; method in brief: as §2
# HCC 2998 = experiment: Anticancer activity against human HCC2998 cells after 48 hrs by sulforhodamine B assay; settings: HCC 2998, 48 h; method in brief: as §1
# 786-0 = experiment: Anticancer activity against human 786-0 cells after 48 hrs by sulforhodamine B assay; settings: 786-0, 48 h; method in brief: as §1
# RXF 393 = experiment: Anticancer activity against human RXF393 cells after 48 hrs by sulforhodamine B assay; settings: RXF 393, 48 h; method in brief: as §1
# SK-OV-3 = experiment: Anticancer activity against human SKOV3 cells after 48 hrs by sulforhodamine B assay; settings: SK-OV-3, 48 h; method in brief: as §1
# CAKI-1 = experiment: Anticancer activity against human Caki1 cells after 48 hrs by sulforhodamine B assay; settings: CAKI-1, 48 h; method in brief: as §1
# MCF7 = experiment: Anticancer activity against human MCF7 cells after 48 hrs by sulforhodamine B assay; settings: MCF7, 48 h; method in brief: as §1
# MDA-MB-231 = experiment: Anticancer activity against human MDA-MB-231 cells after 48 hrs by sulforhodamine B assay; settings: MDA-MB-231, 48 h; method in brief: as §1
# UO-31 = experiment: Anticancer activity against human UO31 cells after 48 hrs by sulforhodamine B assay; settings: UO-31, 48 h; method in brief: as §2
# CCRF-CEM = experiment: Anticancer activity against human CCRF-CEM cells after 48 hrs by sulforhodamine B assay; method in brief: as §1
# SK-MEL-28 = experiment: Anticancer activity against human SK-MEL-28 cells after 48 hrs by sulforhodamine B assay; settings: SK-MEL-28, 48 h; method in brief: as §1
# SK-MEL-2 = experiment: Anticancer activity against human SK-MEL-2 cells after 48 hrs by sulforhodamine B assay; settings: SK-MEL-2, 48 h; method in brief: as §1
# KM12 = experiment: Anticancer activity against human KM12 cells after 48 hrs by sulforhodamine B assay; settings: KM12, 48 h; method in brief: as §1
# UACC-62 = experiment: Anticancer activity against human UACC62 cells after 48 hrs by sulforhodamine B assay; settings: UACC-62, 48 h; method in brief: as §2
# OVCAR-3 = experiment: Anticancer activity against human OVCAR-3 cells after 48 hrs by sulforhodamine B assay; settings: OVCAR-3, 48 h; method in brief: as §1
# SNB-19 = experiment: Anticancer activity against human SNB19 cells after 48 hrs by sulforhodamine B assay; settings: SNB-19, 48 h; method in brief: as §2
# NCI/ADR-RES = experiment: Anticancer activity against human NCI/ADR-RES cells after 48 hrs by sulforhodamine B assay; method in brief: as §1
# HCT-116 = experiment: Anticancer activity against human HCT116 cells after 48 hrs by sulforhodamine B assay; settings: HCT-116, 48 h; method in brief: as §1
# OVCAR-5 = experiment: Anticancer activity against human OVCAR5 cells after 48 hrs by sulforhodamine B assay; settings: OVCAR-5, 48 h; method in brief: as §1
# NCI-H226 = experiment: Anticancer activity against human NCI-H226 cells after 48 hrs by sulforhodamine B assay; settings: NCI-H226, 48 h; method in brief: as §1
# SR = experiment: Anticancer activity against human SR cells after 48 hrs by sulforhodamine B assay; method in brief: as §2
# IGROV-1 = experiment: Anticancer activity against human IGROV1 cells after 48 hrs by sulforhodamine B assay; settings: IGROV-1, 48 h; method in brief: as §1
# PC-3 = experiment: Anticancer activity against human PC3 cells after 48 hrs by sulforhodamine B assay; settings: PC-3, 48 h; method in brief: as §1
# HOP-92 = experiment: Anticancer activity against human HOP92 cells after 48 hrs by sulforhodamine B assay; settings: HOP-92, 48 h; method in brief: as §1
smiles,measurement,setting,value
CNC(=O)Nc1ccccc1,GI50,MDA-N,100 µM
same,GI50,SF-295,100 µM
same,GI50,SF-539,100 µM
same,GI50,T47D,100 µM
same,GI50,HCT-15,100 µM
same,GI50,ACHN,100 µM
same,GI50,A498,100 µM
same,GI50,SK-MEL-5,100 µM
same,GI50,OVCAR-4,100 µM
same,GI50,EKVX,100 µM
same,GI50,U-251,100 µM
same,GI50,MDA-MB-435,100 µM
same,GI50,MOLT-4,100 µM
same,GI50,SN12C,100 µM
same,GI50,OVCAR-8,100 µM
same,GI50,M14,100 µM
same,GI50,NCI-H322M,100 µM
same,GI50,Malme-3M,100 µM
same,GI50,HT-29,100 µM
same,GI50,DU-145,100 µM
same,GI50,SNB-75,74.1 µM
same,GI50,HCC 2998,100 µM
same,GI50,786-0,100 µM
same,GI50,RXF 393,100 µM
same,GI50,SK-OV-3,100 µM
same,GI50,CAKI-1,100 µM
same,GI50,MCF7,100 µM
same,GI50,MDA-MB-231,100 µM
same,GI50,UO-31,100 µM
same,GI50,CCRF-CEM,100 µM
same,GI50,SK-MEL-28,100 µM
same,GI50,SK-MEL-2,100 µM
same,GI50,KM12,100 µM
same,GI50,UACC-62,100 µM
same,GI50,OVCAR-3,100 µM
same,GI50,SNB-19,100 µM
same,GI50,NCI/ADR-RES,100 µM
same,GI50,HCT-116,100 µM
same,GI50,OVCAR-5,100 µM
same,GI50,NCI-H226,100 µM
same,GI50,SR,100 µM
same,GI50,IGROV-1,100 µM
same,GI50,PC-3,100 µM
same,GI50,HOP-92,100 µM
O=c1[nH]cc(F)c(=O)[nH]1 [FLUOROURACIL],GI50,SF-295,0.229 µM
same,GI50,SF-539,0.0631 µM
same,GI50,T47D,8.13 µM
same,GI50,HCT-15,0.11 µM
same,GI50,ACHN,0.295 µM
same,GI50,A498,0.398 µM
same,GI50,SK-MEL-5,0.468 µM
same,GI50,OVCAR-4,4.47 µM
same,GI50,EKVX,61.7 µM
same,GI50,U-251,0.912 µM
same,GI50,MDA-MB-435,0.0724 µM
same,GI50,MOLT-4,0.355 µM
same,GI50,SN12C,0.501 µM
same,GI50,OVCAR-8,1.74 µM
same,GI50,M14,0.977 µM
same,GI50,NCI-H322M,0.178 µM
same,GI50,Malme-3M,0.0513 µM
same,GI50,HT-29,0.178 µM
same,GI50,DU-145,0.363 µM
same,GI50,SNB-75,79.4 µM
same,GI50,HCC 2998,0.0525 µM
same,GI50,786-0,0.724 µM
same,GI50,RXF 393,2.63 µM
same,GI50,SK-OV-3,21.9 µM
same,GI50,CAKI-1,0.0724 µM
same,GI50,MCF7,0.0794 µM
same,GI50,MDA-MB-231,6.61 µM
same,GI50,UO-31,1.41 µM
same,GI50,CCRF-CEM,9.77 µM
same,GI50,SK-MEL-28,1.02 µM
same,GI50,SK-MEL-2,56.2 µM
same,GI50,KM12,0.214 µM
same,GI50,UACC-62,0.525 µM
same,GI50,OVCAR-3,0.0158 µM
same,GI50,SNB-19,3.8 µM
same,GI50,NCI/ADR-RES,0.316 µM
same,GI50,HCT-116,0.229 µM
same,GI50,OVCAR-5,11 µM
same,GI50,NCI-H226,55 µM
same,GI50,SR,0.024 µM
same,GI50,IGROV-1,1.23 µM
same,GI50,PC-3,2.34 µM
same,GI50,HOP-92,77.6 µM
